Like-named read-outs stand apart in the source and are kept apart here.
What was measured:
CD3+ cells (T-cells) = test: Pharmacodynamic effect on circulating CD3+ cells; assay type: in vivo, human; details: after 14 days of drug exposure (day 14 of cycle 1), at least 200 mg
Outline: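 Patients with relapsed or refractory lymphoid malignancies took the test compound orally each day. Two schedules were used: days 1–14 of a 21-day cycle, or continuous dosing after a 150 mg lead-in lasting 7–14 days. Circulating CD3+ counts were compared with baseline. The P-value for the change from baseline came from a Sign-test because the data were skewed.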

[1] = human, in vivo
hematological cell lines = details: in 11 of 23 hematological cell lines, ref [10]; cited from earlier work
[2] = Pharmacokinetic profile in patients
[3] = system: relapsed/refractory lymphoid malignancies; test: Tumor response and survival; assay type: in vivo, human
circulating platelets = test: Pharmacodynamic effect on circulating platelets; assay type: in vivo, human; details: platelet nadir versus navitoclax AUC, n=35 patients
[4] = system: patients with relapsed or refractory lymphoid malignancies; details: in vivo
[5] = system: patients with relapsed or refractory lymphoid malignancies; test: Phase 1 dose-escalation study: toxicity and DLT
animal models = test: Projected effective exposure from animal models; assay type: in vivo; details: based on animal models
[6] = system: BCL-XL and BCL-2 over expressing prolymphocytic murine cell lines; details: coimmunoprecipitation; ref [11], [27]; cited from earlier work
[7] = system: murine xenograft model of acute lymphocytic leukemia; details: ref [11]; cited from earlier work
[8] = system: xenograft model of mantle cell lymphoma; details: ref [11]; cited from earlier work
clinical = details: human, in vivo
[9] = system: BCL-2 dependent human small cell lung cancer (SCLC) cell line; details: within 2 hours of treatment; ref [11], [27]; cited from earlier work
BH3-only proteins = details: no reference printed with the sentence; cited from earlier work
[10] = system: human hematopoietic progenitors: erythroid precursors; test: Methylcellulose-based in vitro colony forming assay, erythroid precursors; assay type: cell-based; details: read-out: IC50, growth inhibition of erythroid precursors
[11] = system: human hematopoietic progenitors: common myeloid precursors; test: Methylcellulose-based in vitro colony forming assay, common myeloid precursors; assay type: cell-based; details: read-out: IC50, growth inhibition of common myeloid precursors
patients = details: cited from earlier work; for clinical activity: clinical testing, [24]; for clinical activity / on-target pharmacodynamic effects on platelets: ref [23]; for dose-limiting toxicities: gossypol ref [23], obatoclax ref [24]; for on-target pharmacodynamic effects on platelets: review of toxicities, [25]–[28]
[12] = Grade 1/2, Continuous (21/21) Schedule MTD 325 mg (N=5)
[13] = Grade 1/2, Intermittent (14/21) Schedule All Patients (N=38)
[14] = Grade 3/4, Continuous (21/21) Schedule All Patients (N=17)
[15] = Grade 3/4, Continuous (21/21) Schedule MTD 325 mg (N=5)
[16] = Grade 3/4, Intermittent (14/21) Schedule All Patients (N=38)
[17] = Grade 3/4, Intermittent (14/21) Schedule MTD 315 mg (N=9)

For CC1(C)CCC(c2ccc(Cl)cc2)=C(CN2CCN(c3ccc(C(=O)NS(=O)(=O)c4ccc(N[C@H](CCN5CCOCC5)CSc5ccccc5)c(S(=O)(=O)C(F)(F)F)c4)cc3)CC2)C1 [Navitoclax], the “median reduction of circulating CD3+ cells” value (CD3+ cells (T-cells)) was 241 CD3+ cells/µl, the “dose levels at which projected effective exposure was achieved” value [1] was “at least 315 mg/day” and the t½ ([1]; 315 mg) was 15·1 ± 3·0 h. For the same compound, the “increase of oral bioavailability by food” value ([1]; po) was “approximately 20%”, the “CL/F (apparent oral clearance)” value ([1]; po, 315 mg) was 4·1 ± 2·1 L/h and the EC50 (hematological cell lines) was less than 1000 nM. For the same compound, the “time to peak concentrations (Cmax) post-dose” value ([2]; 14/21-day schedule, overall) was “approximately 9 hours”, the “detection in urine (renal elimination)” value ([2]; 24-hour urine collection after dosing on C1 D–3) was “could not be detected” and the “dose dependence of exposure” value ([2]; between 10 mg and 440 mg) was “dose-proportional”. For the same compound, the “median PFS” value ([3]; 16 patients with follicular lymphoma, IQR 42-92) was 88 days, the “patients achieving a PR” value ([3]; CLL/SLL patients with measurable adenopathy) was 8 of 16 and the “PR in NK/T-cell lymphoma” value ([3]; NK/T-cell lymphoma) was “single patient”. For the same compound, the median overall survival ([3]; all 20 patients with CLL/SLL) was “has not been reached”, the “median PFS” value ([3]; all 20 patients with CLL/SLL, IQR 49-309) was 246 days and the “reduction in leukemia cells” value ([3]; all seven patients with CLL) was no less than 50%. For the same compound, the “patients with measurable tumor reduction” value ([3]; follicular lymphoma) was 6 of 16, the “patients with some tumor reduction” value ([3]; patients with evaluable adenopathy, all dose levels) was 21 of 46 and the “cycles until response, median (range)” value ([3]; responders across dose levels and tumor types) was 3.5 (2–10) cycles. The “severity of the platelet nadirs” value (circulating platelets) was “concentration dependent”, the “All Infections, patients n (%)” value ([4]; human) was 14 (82%) and the “Herpes Zoster, patients n (%)” value ([4]; human) was 1 (6%). The “dose selected for phase II study” value ([4]; human) was 325 mg, the “grade 1/2 fatigue, number of patients” value ([4]; human) was 21 patients and the “grade 3/4 neutropenia, number of patients” value ([4]; human) was 17 patients. The “grade 3/4 thrombocytopenia, number of patients” value ([4]; human) was 29 patients, the “recommended phase 2 dose” value ([4]; human) was 325 g/day and the “patients who developed respiratory infections and/or bronchitis” value [4] was “Eight”. For the same compound, the “patients who withdrew their consent for treatment” value [4] was 6 patients, the “All Infections, patients n (%)” value [5, 12] was 5 (100%) and the “Herpes Zoster, patients n (%)” value [5, 12] was 1 (20%). The “All Infections, patients n (%)” value [5, 13] was 25 (66%), the “Herpes Zoster, patients n (%)” value [5, 13] was 0 and the “All Infections, patients n (%)” value ([5]; Grade 1/2, Intermittent (14/21) Schedule MTD 315 mg (N=9)) was 8 (89%). For the same compound, the “All Infections, patients n (%)” value [5, 14] was 0, the “Herpes Zoster, patients n (%)” value [5, 14] was 0 and the “All Infections, patients n (%)” value [5, 15] was 0. For the same compound, the “Herpes Zoster, patients n (%)” value [5, 15] was 0, the “All Infections, patients n (%)” value [5, 16] was 6 (16%) and the “Herpes Zoster, patients n (%)” value [5, 16] was 1 (3%). The “All Infections, patients n (%)” value [5, 17] was 1 (11%), the “Herpes Zoster, patients n (%)” value [5, 17] was 0 and the safe tolerated dose ([5]; intermittent (14/21) schedule, oral once daily) was 315 mg. The “patients who required at least one dose reduction” value ([5]; overall dose levels) was 11 patients, the “projected effective exposure (AUC)” value (animal models) was 55000 to 88000 ng·h/mL and the “BIM:BCL-2 family protein interactions” value [6] was “dose-dependent decrease”. For the same compound, the “tumor response in xenograft” value [7] was “durable and complete tumor regressions”, the “effect on cure rate of rituximab plus chemotherapy” value [8] was “significantly improved” and the half-life (clinical) was roughly 17 h. For the same compound, the cytochrome c [9] was “increase” and the “cytosolic BAX” value [9] was “dose-dependent decrease”.
For CN(C)CC[C@H](CSc1ccccc1)Nc1ccc(S(=O)(=O)NC(=O)c2ccc(N3CCN(Cc4ccccc4-c4ccc(Cl)cc4)CC3)cc2)cc1[N+](=O)[O-] [ABT-737], the “binding affinity relative to previously reported compounds” value (BH3-only proteins) is listed as “two to three orders of magnitude greater”, the IC50 [10] is listed as 1000 nM and the IC50 [11] is listed as 900 nM.
For COC1=CC(c2cc3ccccc3[nH]2)=N/C1=C\c1[nH]c(C)cc1C [obatoclax], the clinical activity (patients) is given as “little to no clinical activity”, the dose-limiting toxicities (patients) is given as “Infusion-related somnolence and neurologic symptoms” and the “on-target pharmacodynamic effects on platelets” value (patients) is given as “no on-target pharmacodynamic effects on platelets”.
In the case of Cc1cc2c(C(C)C)c(O)c(O)c(C=O)c2c(O)c1-c1c(C)cc2c(C(C)C)c(O)c(O)c(C=O)c2c1O [gossypol], the clinical activity (patients) is given as “little to no clinical activity”, the dose-limiting toxicities (patients) is given as “gastrointestinal side effects” and the “on-target pharmacodynamic effects on platelets” value (patients) is given as “no on-target pharmacodynamic effects on platelets”.
